Source: ChEMBL document CHEMBL4325889, “Natural products hybrids: 3,5,4'-Trimethoxystilbene-5,6,7-trimethoxyflavone chimeric analogs as potential cytotoxic agents against diverse human cancer cells” (Eur J Med Chem, 2019)

Key:
Assay type in all cases: functional
HCT-116 = experiment: Growth inhibition of human HCT116 cells at 10 uM after 48 hrs by SRB assay relative to control; conditions: HCT-116, 48 h, read-out: GI
Method in brief: (§1)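 Screened at the National Cancer Institute by the standard NCI protocol using the sulforhodamine B assay, which measures cellular protein. Single dose of 10 µM. Result is percent growth inhibition; values above 100% mean cell number fell below the initial population. Values are the average of duplicates.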

SF-539 = experiment: Growth inhibition of human SF539 cells at 10 uM after 48 hrs by SRB assay relative to control; conditions: SF-539, 48 h, read-out: GI; method in brief: as §1
SNB-75 = experiment: Growth inhibition of human SNB75 cells at 10 uM after 48 hrs by SRB assay relative to control; conditions: SNB-75, 48 h, read-out: GI
Method in brief: (§2)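 NCI screen against its human cancer cell line panel by the standard NCI protocol, SRB protein stain. Single dose of 10 μM. Percent growth inhibition versus control; values above 100% mean the cell population fell below the starting number. Each value is the mean of duplicates.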

OVCAR-4 = experiment: Growth inhibition of human OVCAR4 cells at 10 uM after 48 hrs by SRB assay relative to control; conditions: OVCAR-4, 48 h, read-out: GI; method in brief: as §1
HT-29 = experiment: Growth inhibition of human HT-29 cells at 10 uM after 48 hrs by SRB assay relative to control; conditions: HT-29, 48 h, read-out: GI; method in brief: as §1
SK-MEL-2 = experiment: Growth inhibition of human SK-MEL-2 cells at 10 uM after 48 hrs by SRB assay relative to control; conditions: SK-MEL-2, 48 h, read-out: GI; method in brief: as §1
COLO 205 = experiment: Growth inhibition of human COLO205 cells at 10 uM after 48 hrs by SRB assay relative to control; conditions: COLO 205, 48 h, read-out: GI; method in brief: as §1
Malme-3M = experiment: Growth inhibition of human MALME-3M cells at 10 uM after 48 hrs by SRB assay relative to control; conditions: read-out: GI; method in brief: as §1
A549 = experiment: Growth inhibition of human A549 cells at 10 uM after 48 hrs by SRB assay relative to control; conditions: A549, 48 h, read-out: GI; method in brief: as §1
K562 = experiment: Growth inhibition of human K562 cells at 10 uM after 48 hrs by SRB assay relative to control; conditions: K562, 48 h, read-out: GI; method in brief: as §1
HCC 2998 = experiment: Growth inhibition of human HCC2998 cells at 10 uM after 48 hrs by SRB assay relative to control; conditions: HCC 2998, 48 h, read-out: GI; method in brief: as §1
MDA-MB-435 = experiment: Growth inhibition of human MDA-MB-435 cells at 10 uM after 48 hrs by SRB assay relative to control; conditions: MDA-MB-435, 48 h, read-out: GI; method in brief: as §1
Hs-578T = experiment: Growth inhibition of human Hs 578T cells at 10 uM after 48 hrs by SRB assay relative to control; conditions: read-out: GI; method in brief: as §1
NCI/ADR-RES = experiment: Growth inhibition of human NCI/ADR-RES cells at 10 uM after 48 hrs by SRB assay relative to control; conditions: read-out: GI; method in brief: as §1
SK-MEL-5 = experiment: Growth inhibition of human SK-MEL-5 cells at 10 uM after 48 hrs by SRB assay relative to control; conditions: SK-MEL-5, 48 h, read-out: GI; method in brief: as §1
UACC-62 = experiment: Growth inhibition of human UACC62 cells at 10 uM after 48 hrs by SRB assay relative to control; conditions: UACC-62, 48 h, read-out: GI; method in brief: as §2
BT-549 = experiment: Growth inhibition of human BT549 cells at 10 uM after 48 hrs by SRB assay relative to control; conditions: BT-549, 48 h, read-out: GI; method in brief: as §1
HL-60(TB) = experiment: Growth inhibition of human HL-60(TB) cells at 10 uM after 48 hrs by SRB assay relative to control; conditions: HL-60, 48 h, read-out: GI
Method in brief: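 Run at NCI under its standard single-dose protocol against a leukemia cell panel. Cells were exposed to 10 µM; growth was read by sulforhodamine B staining of cellular protein and expressed as % growth inhibition versus untreated control. Values above 100% mean the cell population fell below the starting count (cytocidal). Each value is the average of duplicates.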

786-0 = experiment: Growth inhibition of human 786-0 cells at 10 uM after 48 hrs by SRB assay relative to control; conditions: 786-0, 48 h, read-out: GI; method in brief: as §1
MDA-MB-468 = experiment: Growth inhibition of human MDA-MB-468 cells at 10 uM after 48 hrs by SRB assay relative to control; conditions: MDA-MB-468, 48 h, read-out: GI; method in brief: as §1
SNB-19 = experiment: Growth inhibition of human SNB19 cells at 10 uM after 48 hrs by SRB assay relative to control; conditions: SNB-19, 48 h, read-out: GI; method in brief: as §2
SR = experiment: Growth inhibition of human SR cells at 10 uM after 48 hrs by SRB assay relative to control; conditions: read-out: GI; method in brief: as §2
NCI-H522 = experiment: Growth inhibition of human NCI-H522 cells at 10 uM after 48 hrs by SRB assay relative to control; conditions: NCI-H522, 48 h, read-out: GI; method in brief: as §1
MOLT-4 = experiment: Growth inhibition of human MOLT4 cells at 10 uM after 48 hrs by SRB assay relative to control; conditions: MOLT-4, 48 h, read-out: GI; method in brief: as §1
HOP-92 = experiment: Growth inhibition of human HOP92 cells at 10 uM after 48 hrs by SRB assay relative to control; conditions: HOP-92, 48 h, read-out: GI; method in brief: as §1
TK-10 = experiment: Growth inhibition of human TK10 cells at 10 uM after 48 hrs by SRB assay relative to control; conditions: TK-10, 48 h, read-out: GI; method in brief: as §2
HOP-62 = experiment: Growth inhibition of human HOP62 cells at 10 uM after 48 hrs by SRB assay relative to control; conditions: HOP-62, 48 h, read-out: GI; method in brief: as §1
SW-620 = experiment: Growth inhibition of human SW620 cells at 10 uM after 48 hrs by SRB assay relative to control; conditions: SW-620, 48 h, read-out: GI; method in brief: as §2
OVCAR-3 = experiment: Growth inhibition of human OVCAR3 cells at 10 uM after 48 hrs by SRB assay relative to control; conditions: OVCAR-3, 48 h, read-out: GI; method in brief: as §1
UO-31 = experiment: Growth inhibition of human UO31 cells at 10 uM after 48 hrs by SRB assay relative to control; conditions: UO-31, 48 h, read-out: GI; method in brief: as §2
SN12C = experiment: Growth inhibition of human SN12C cells at 10 uM after 48 hrs by SRB assay relative to control; conditions: read-out: GI; method in brief: as §1
U-251 = experiment: Growth inhibition of human U251 cells at 10 uM after 48 hrs by SRB assay relative to control; conditions: U-251, 48 h, read-out: GI; method in brief: as §2
PC-3 = experiment: Growth inhibition of human PC3 cells at 10 uM after 48 hrs by SRB assay relative to control; conditions: PC-3, 48 h, read-out: GI; method in brief: as §1

COc1cc2oc(-c3cccc(NC(=O)c4ccc5c(c4)OCO5)c3)cc(=O)c2c(OC)c1OC
inhibition of growth at 10 µM (HCT-116): 64.5%
inhibition of growth at 10 µM (SF-539): 43%
inhibition of growth at 10 µM (SNB-75): 32.6%
inhibition of growth at 10 µM (OVCAR-4): 41.9%
inhibition of growth at 10 µM (HT-29): 70.6%
inhibition of growth at 10 µM (SK-MEL-2): 37.6%
inhibition of growth at 10 µM (COLO 205): 31.9%
inhibition of growth at 10 µM (Malme-3M): 23.6%
inhibition of growth at 10 µM (A549): 48.7%
inhibition of growth at 10 µM (K562): 82.6%
inhibition of growth at 10 µM (HCC 2998): 46.9%
inhibition of growth at 10 µM (MDA-MB-435): 46.7%
inhibition of growth at 10 µM (Hs-578T): 54.8%
inhibition of growth at 10 µM (NCI/ADR-RES): 42.4%
inhibition of growth at 10 µM (SK-MEL-5): 83.6%
inhibition of growth at 10 µM (UACC-62): 50%
inhibition of growth at 10 µM (BT-549): 58.6%
inhibition of growth at 10 µM (HL-60(TB)): 65.4%
inhibition of growth at 10 µM (786-0): 80.5%
inhibition of growth at 10 µM (MDA-MB-468): 24.5%
inhibition of growth at 10 µM (SNB-19): 54.4%
inhibition of growth at 10 µM (SR): 88.5%
inhibition of growth at 10 µM (NCI-H522): 63.3%
inhibition of growth at 10 µM (MOLT-4): 97.1%
inhibition of growth at 10 µM (HOP-92): 106%
inhibition of growth at 10 µM (TK-10): 38.4%
inhibition of growth at 10 µM (HOP-62): 45.6%
inhibition of growth at 10 µM (SW-620): 36%
inhibition of growth at 10 µM (OVCAR-3): 47%
inhibition of growth at 10 µM (UO-31): 75.8%
inhibition of growth at 10 µM (SN12C): 57.9%
inhibition of growth at 10 µM (U-251): 67.5%
inhibition of growth at 10 µM (PC-3): 112%

COc1cccc(C(=O)Nc2cccc(-c3cc(=O)c4c(O)c(OC)c(OC)cc4o3)c2)c1
inhibition of growth at 10 µM (HCT-116): 44.5%
inhibition of growth at 10 µM (SF-539): 22.9%
inhibition of growth at 10 µM (SNB-75): 13.1%
inhibition of growth at 10 µM (OVCAR-4): 33.4%
inhibition of growth at 10 µM (HT-29): 27.9%
inhibition of growth at 10 µM (SK-MEL-2): 21.6%
inhibition of growth at 10 µM (COLO 205): 5.46%
inhibition of growth at 10 µM (Malme-3M): 29.5%
inhibition of growth at 10 µM (A549): 35.4%
inhibition of growth at 10 µM (K562): 69.2%
inhibition of growth at 10 µM (HCC 2998): 11.8%
inhibition of growth at 10 µM (MDA-MB-435): 33.6%
inhibition of growth at 10 µM (Hs-578T): 34.1%
inhibition of growth at 10 µM (NCI/ADR-RES): 43.7%
inhibition of growth at 10 µM (SK-MEL-5): 48.9%
inhibition of growth at 10 µM (UACC-62): 39.1%
inhibition of growth at 10 µM (BT-549): 34.2%
inhibition of growth at 10 µM (HL-60(TB)): 19.5%
inhibition of growth at 10 µM (786-0): 26.7%
inhibition of growth at 10 µM (MDA-MB-468): 28.8%
inhibition of growth at 10 µM (SNB-19): 16.6%
inhibition of growth at 10 µM (SR): 54.8%
inhibition of growth at 10 µM (NCI-H522): 56.9%
inhibition of growth at 10 µM (MOLT-4): 49.3%
inhibition of growth at 10 µM (HOP-92): 31.2%
inhibition of growth at 10 µM (TK-10): 16.7%
inhibition of growth at 10 µM (HOP-62): 37.1%
inhibition of growth at 10 µM (SW-620): 19%
inhibition of growth at 10 µM (OVCAR-3): 34.1%
inhibition of growth at 10 µM (UO-31): 52.9%
inhibition of growth at 10 µM (SN12C): 34.9%
inhibition of growth at 10 µM (U-251): 28.4%
inhibition of growth at 10 µM (PC-3): 59.6%

COc1cccc(NC(=O)c2cccc(-c3cc(=O)c4c(OC)c(OC)c(OC)cc4o3)c2)c1
inhibition of growth at 10 µM (HCT-116): 39.3%
inhibition of growth at 10 µM (SF-539): 22.5%
inhibition of growth at 10 µM (SNB-75): 10.2%
inhibition of growth at 10 µM (OVCAR-4): 37.4%
inhibition of growth at 10 µM (HT-29): 49.2%
inhibition of growth at 10 µM (SK-MEL-2): 24.3%
inhibition of growth at 10 µM (COLO 205): 31.7%
inhibition of growth at 10 µM (Malme-3M): 15.2%
inhibition of growth at 10 µM (A549): 37.2%
inhibition of growth at 10 µM (K562): 59.7%
inhibition of growth at 10 µM (HCC 2998): 12.2%
inhibition of growth at 10 µM (MDA-MB-435): 18.8%
inhibition of growth at 10 µM (Hs-578T): 53.8%
inhibition of growth at 10 µM (NCI/ADR-RES): 35.2%
inhibition of growth at 10 µM (SK-MEL-5): 36.1%
inhibition of growth at 10 µM (UACC-62): 37.9%
inhibition of growth at 10 µM (BT-549): 45.8%
inhibition of growth at 10 µM (HL-60(TB)): 31.3%
inhibition of growth at 10 µM (786-0): 31.1%
inhibition of growth at 10 µM (MDA-MB-468): 21%
inhibition of growth at 10 µM (SNB-19): 17.5%
inhibition of growth at 10 µM (SR): 58.1%
inhibition of growth at 10 µM (NCI-H522): 53.4%
inhibition of growth at 10 µM (MOLT-4): 51.5%
inhibition of growth at 10 µM (HOP-92): 58.1%
inhibition of growth at 10 µM (TK-10): 21.2%
inhibition of growth at 10 µM (HOP-62): 40.5%
inhibition of growth at 10 µM (SW-620): 10.4%
inhibition of growth at 10 µM (OVCAR-3): 33.4%
inhibition of growth at 10 µM (UO-31): 68.4%
inhibition of growth at 10 µM (SN12C): 37.7%
inhibition of growth at 10 µM (U-251): 37.9%
inhibition of growth at 10 µM (PC-3): 42.9%
